Laboratory results taken from ChEMBL document CHEMBL1126202, “Dual-action penems and carbapenems” (J Med Chem, 1992).

How the values were obtained:
Escherichia coli = assay: Effect on replication DNA biosynthesis in Escherichia coli H560 (permeabilised cells).; assay type: functional, organism-based
Method in brief: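 Toluene-permeabilized E. coli H560 cells were used. Replicative DNA synthesis was measured as ATP-dependent [3H]thymidine incorporation into trichloroacetic acid-insoluble material. IC50 is the concentration giving 50% inhibition.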

Serratia marcescens = assay: In vitro antibacterial activity against serratia marcescens SM (constitutive beta-lactamase producer); assay type: functional
Method in brief: (§1)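 MIC was determined by agar dilution on Mueller-Hinton agar. Serial 2-fold aqueous dilutions were diluted 10-fold in agar to give final concentrations of 128 to 0.0156 μg/mL. Plates were inoculated by Steers replicator with overnight broth cultures diluted 100-fold.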

[1] = biological target: Penicillin-binding protein 4 (Staphylococcus aureus) (UniProt P72355); assay: Concentration inhibiting [14C]- Penicillin G binding to Staphylococcus aureus ATCC 29213 Penicillin binding protein 4 41 kDa
Staphylococcus aureus [2] = assay: (§2) In vitro antibacterial activity against Staphylococcus aureus 753 (constitutive beta-lactamase producer); assay type: functional
Method in brief: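 MIC by agar dilution on Mueller-Hinton agar. Compounds were serially 2-fold diluted in water, final 128 to 0.0156 μg/mL in agar. Inoculum: overnight broth culture diluted 100-fold, applied with a Steers replicator.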

[3] = biological target: Penicillin-binding protein 2 (Staphylococcus aureus) (UniProt Q53729); assay: Concentration inhibiting [14C]- Penicillin G binding to Staphylococcus aureus ATCC 29213 Penicillin binding protein 2, 80 kDa
[4] = biological target: T1, Penicillin-binding protein 1 (Staphylococcus aureus (strain COL)) (UniProt F4NA86); assay: Concentration inhibiting [14C]- Penicillin G binding to Staphylococcus aureus ATCC 29213 Penicillin binding protein 1, 87 kDa
T1 sequence (whole entry): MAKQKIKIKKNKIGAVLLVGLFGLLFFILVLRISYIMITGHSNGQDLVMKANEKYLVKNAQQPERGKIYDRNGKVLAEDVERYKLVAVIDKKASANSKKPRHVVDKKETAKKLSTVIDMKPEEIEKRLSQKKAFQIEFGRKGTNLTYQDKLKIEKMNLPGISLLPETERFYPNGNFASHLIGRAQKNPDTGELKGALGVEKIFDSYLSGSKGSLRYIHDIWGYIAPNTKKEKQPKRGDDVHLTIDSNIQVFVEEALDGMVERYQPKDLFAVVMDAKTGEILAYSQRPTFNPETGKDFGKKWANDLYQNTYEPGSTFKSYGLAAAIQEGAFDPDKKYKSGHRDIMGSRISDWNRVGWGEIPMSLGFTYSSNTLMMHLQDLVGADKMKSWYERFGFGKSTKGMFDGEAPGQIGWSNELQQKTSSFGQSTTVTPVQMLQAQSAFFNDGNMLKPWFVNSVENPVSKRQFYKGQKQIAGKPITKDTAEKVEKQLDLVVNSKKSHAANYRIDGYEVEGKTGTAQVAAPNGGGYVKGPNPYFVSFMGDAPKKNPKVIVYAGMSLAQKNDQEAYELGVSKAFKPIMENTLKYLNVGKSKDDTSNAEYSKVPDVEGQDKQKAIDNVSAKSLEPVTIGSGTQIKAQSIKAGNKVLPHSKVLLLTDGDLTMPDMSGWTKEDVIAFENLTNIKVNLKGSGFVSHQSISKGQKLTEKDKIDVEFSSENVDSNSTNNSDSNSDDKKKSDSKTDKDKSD

Clostridioides difficile = assay: In vitro antibacterial activity against Clostridium difficile 651; assay type: functional
Citrobacter freundii [5] = assay: In vitro antibacterial activity against citrobacter freundii BS-16 (constitutive beta-lactamase producer); assay type: functional; method in brief: as §1
Streptococcus pneumoniae [6] = assay: In vitro antibacterial activity against streptococcus pneumoniae 6301; assay type: functional
Method in brief: (§3)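 Streptococcal MICs were determined by agar dilution on brain heart infusion agar supplemented with 20 units/mL bovine liver catalase. Final concentrations were 128 to 0.0156 μg/mL from 2-fold dilutions. Inocula were overnight broth cultures diluted 100-fold, applied by Steers replicator.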

[7] = biological target: T2, Penicillin-binding protein 2b (Staphylococcus aureus) (UniProt Q9XDB3); assay: Concentration inhibiting [14C]- Penicillin G binding to Staphylococcus aureus ATCC 29213 Penicillin binding protein 3, 85 kDa
T2 sequence (whole entry): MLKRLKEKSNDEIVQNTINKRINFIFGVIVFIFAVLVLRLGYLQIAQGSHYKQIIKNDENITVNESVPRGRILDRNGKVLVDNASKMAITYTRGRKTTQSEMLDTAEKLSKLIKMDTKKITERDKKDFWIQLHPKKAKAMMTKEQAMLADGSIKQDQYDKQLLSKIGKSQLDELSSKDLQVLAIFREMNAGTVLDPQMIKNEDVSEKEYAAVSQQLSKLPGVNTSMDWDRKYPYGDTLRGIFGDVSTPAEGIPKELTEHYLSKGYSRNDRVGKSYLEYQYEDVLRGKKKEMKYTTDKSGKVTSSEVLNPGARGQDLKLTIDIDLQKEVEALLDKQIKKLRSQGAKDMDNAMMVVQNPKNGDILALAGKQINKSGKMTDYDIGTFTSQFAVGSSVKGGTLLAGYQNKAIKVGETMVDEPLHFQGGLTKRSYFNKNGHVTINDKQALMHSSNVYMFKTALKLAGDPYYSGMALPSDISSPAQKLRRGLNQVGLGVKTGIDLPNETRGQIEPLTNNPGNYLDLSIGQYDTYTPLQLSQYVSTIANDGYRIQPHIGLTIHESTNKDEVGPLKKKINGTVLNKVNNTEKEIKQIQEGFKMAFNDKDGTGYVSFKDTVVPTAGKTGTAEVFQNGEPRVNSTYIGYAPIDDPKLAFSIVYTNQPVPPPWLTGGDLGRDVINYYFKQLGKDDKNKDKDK

[8] = biological target: Penicillin-binding protein 1A (Escherichia coli K-12) (UniProt P02918); assay: Concentration inhibiting [14C]- Penicillin G binding to Escherichia coli UB1005 PBP1a (penicillin binding protein) 90 kDa
Chain of Penicillin-binding protein 1A (Escherichia coli K-12) (P02918 whole entry, looked up): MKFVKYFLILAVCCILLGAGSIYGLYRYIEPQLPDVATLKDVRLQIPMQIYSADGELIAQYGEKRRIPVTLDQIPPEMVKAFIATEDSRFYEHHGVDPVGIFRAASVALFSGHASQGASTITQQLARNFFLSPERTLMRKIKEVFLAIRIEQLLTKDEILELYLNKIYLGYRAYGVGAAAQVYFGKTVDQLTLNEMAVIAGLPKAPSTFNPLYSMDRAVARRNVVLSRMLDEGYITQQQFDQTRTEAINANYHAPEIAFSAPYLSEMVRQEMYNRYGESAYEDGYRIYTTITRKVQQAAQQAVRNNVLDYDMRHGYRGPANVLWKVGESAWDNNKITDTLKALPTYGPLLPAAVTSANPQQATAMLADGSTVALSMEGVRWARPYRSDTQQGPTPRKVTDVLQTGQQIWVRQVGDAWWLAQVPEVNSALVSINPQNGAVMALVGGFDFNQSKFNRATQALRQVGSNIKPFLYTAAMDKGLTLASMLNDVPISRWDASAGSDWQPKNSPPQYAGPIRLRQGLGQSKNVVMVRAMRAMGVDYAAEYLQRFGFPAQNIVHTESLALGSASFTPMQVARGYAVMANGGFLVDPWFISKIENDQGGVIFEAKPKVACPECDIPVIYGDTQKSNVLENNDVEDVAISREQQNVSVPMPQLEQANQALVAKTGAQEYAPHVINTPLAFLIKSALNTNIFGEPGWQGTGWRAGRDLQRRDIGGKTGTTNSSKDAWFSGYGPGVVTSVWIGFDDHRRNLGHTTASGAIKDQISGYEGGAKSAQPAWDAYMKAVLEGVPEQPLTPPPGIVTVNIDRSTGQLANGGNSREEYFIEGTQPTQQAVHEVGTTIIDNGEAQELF

Pseudomonas aeruginosa = assay: In vitro antibacterial activity against Pseudomonas aeruginosa 18SH (constitutive beta-lactamase producer); assay type: functional; method in brief: as §1
Bacteroides fragilis [9] = assay: In vitro antibacterial activity against Bacteroides fragilis F117A; assay type: functional
Method in brief: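 MIC by broth dilution in microtiter plates, run in an oxygen-free hydrogen–carbon dioxide atmosphere. Medium: Schaedler's broth with coenzyme I and hemin added.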

Enterobacter cloacae = assay: In vitro antibacterial activity against Enterobacter cloacae P99 (constitutive beta-lactamase producer); assay type: functional
Citrobacter freundii [10] = assay: In vitro antibacterial activity against Citrobacter freundii BS-16 (constitutive beta-lactamase producer); assay type: functional; method in brief: as §1
Hathewaya histolytica = assay: In vitro antibacterial activity against Clostridium histolyticum 503-86; assay type: functional
Bacteroides fragilis [11] = assay: In vitro antibacterial activity against Bacteroides fragilis S2; assay type: functional
Method in brief: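 Anaerobic MICs were determined in microtiter plates in Schaedler's broth supplemented with coenzyme I and hemin. Incubation was under an oxygen-free hydrogen-carbon dioxide atmosphere.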

Staphylococcus aureus [12] = assay: as §2; assay type: functional; method in brief: as §1; remark: listed apart in the source
Staphylococcus aureus [13] = assay: Minimum inhibitory concentration to the compound inhibiting [14C]- Penicillin G binding to Staphylococcus aureus ATCC 29213 Penicillin binding protein
Streptococcus pneumoniae [14] = assay: In vitro antibacterial activity against Streptococcus pneumoniae 6301; assay type: functional; method in brief: as §3
Staphylococcus aureus [15] = assay: Minimum inhibitory concentration to the Penicillin G binding to Staphylococcus aureus ATCC 29213 PBPs

Row | Compound | IC50 (Escherichia coli) [µg/mL] | MIC (Serratia marcescens) [µg/mL] | MIC (Staphylococcus aureus [2]) [µg/mL] | IC90 [3] [µg/mL] | IC90 [4] [µg/mL] | MIC (Clostridioides difficile) [µg/mL] | MIC (Citrobacter freundii [5]) [µg/mL] | MIC (Streptococcus pneumoniae [6]) [µg/mL] | IC90 [8] [µg/mL] | MIC (Pseudomonas aeruginosa) [µg/mL] | MIC (Bacteroides fragilis [9]) [µg/mL] | other results
1 | C[C@@H](O)[C@H]1C(=O)N2C(C(=O)[O-])=C(COC(=O)N3CCN(c4cc5c(cc4F)c(=O)c(C(=O)O)cn5C4CC4)CC3)S[C@H]12.[Na+] | 3 | 0.25 | 4 | 2 | 2 | 4 | 0.125 | 0.0313 | 2 | 1 | 1 | IC90 [1]: 2 µg/mL; IC90 [7]: 2 µg/mL
2 | C[C@@H](O)[C@H]1C(=O)N2C(C(=O)[O-])=C(CO)S[C@H]12.[Na+] |  |  |  |  | 30 |  |  |  |  | 8 | 64 | MIC (Enterobacter cloacae): 8 µg/mL; MIC (Citrobacter freundii [10]): 4 µg/mL; MIC (Hathewaya histolytica): < 0.125 µg/mL; MIC (Bacteroides fragilis [11]): < 0.125 µg/mL; MIC (Staphylococcus aureus [12]): 1 µg/mL; MIC (Staphylococcus aureus [13]): 0.25 µg/mL; MIC (Streptococcus pneumoniae [14]): 0.125 µg/mL
3 | C[C@@H](O)[C@H]1C(=O)N2C(C(=O)[O-])=C(COC(=O)c3cn(CCF)c4c(F)c(N5CCN(C)CC5)c(F)cc4c3=O)S[C@H]12.[Na+] | 4.7 | 0.5 | 2 | 0.5 |  | 0.5 | 0.5 | < 0.0156 | 2 |  |  | MIC (Staphylococcus aureus [15]): 0.125 µg/mL
